{
  "source": "paper PMC10610910",
  "about": "(Science Advances, 2023)",
  "key": {"[1]": {"test_system": "complex formed by HSF2BP and BRCA2-HBD", "test": "Negative-staining EM of ring-shaped HSF2BP-BRCA2-HBD complex", "type": "binding, human", "details": "2:1 mix of HSF2BP and BRCA2-HBD"}, "[2]": {"test_system": "interstrand crosslink repair (pICL) in Xenopus egg extract", "test": "Cisplatin interstrand crosslink repair in Xenopus egg extract", "type": "biochemical", "details": "HSF2BP 0.45 μM, peptide 1.35 μM"}, "[3]": {"target": "T1, HSF2BP + BRCA2-HBD (Homo sapiens, UniProt O75031+P51587)", "T1 sequence (O75031 1-334)": "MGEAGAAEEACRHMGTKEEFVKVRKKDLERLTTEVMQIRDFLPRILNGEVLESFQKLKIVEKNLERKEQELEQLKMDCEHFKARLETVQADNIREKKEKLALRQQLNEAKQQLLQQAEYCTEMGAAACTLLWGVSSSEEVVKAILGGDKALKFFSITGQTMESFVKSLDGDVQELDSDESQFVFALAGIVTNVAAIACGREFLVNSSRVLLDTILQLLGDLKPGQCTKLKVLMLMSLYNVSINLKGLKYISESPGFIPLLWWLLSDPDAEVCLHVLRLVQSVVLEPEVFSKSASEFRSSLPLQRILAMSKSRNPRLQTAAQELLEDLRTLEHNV", "T1 sequence (P51587 2291-2342 C2332T partner limits assumed)": "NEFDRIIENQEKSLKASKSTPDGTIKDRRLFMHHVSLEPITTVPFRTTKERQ", "test": "ITC, BRME1-M versus HSF2BP bound to BRCA2-HBD", "type": "binding", "details": "293 K"}, "[4]": {"target": "T2, HSF2BP (Homo sapiens, UniProt O75031)", "T2 sequence (O75031 1-334)": "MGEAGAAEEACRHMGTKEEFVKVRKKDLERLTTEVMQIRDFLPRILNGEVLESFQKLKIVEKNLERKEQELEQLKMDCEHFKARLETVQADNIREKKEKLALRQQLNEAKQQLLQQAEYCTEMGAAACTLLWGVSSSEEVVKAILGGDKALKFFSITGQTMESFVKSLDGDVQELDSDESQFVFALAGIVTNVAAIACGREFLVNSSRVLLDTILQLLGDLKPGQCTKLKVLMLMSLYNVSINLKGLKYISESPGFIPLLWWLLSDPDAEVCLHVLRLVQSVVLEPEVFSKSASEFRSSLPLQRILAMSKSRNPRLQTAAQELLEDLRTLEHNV", "test": "Mass photometry", "type": "physicochemical", "details": "25-100 nM"}, "[5]": {"test_system": "endogenous Xenopus BRCA2", "test": "BRCA2 degradation during interstrand crosslink repair in Xenopus egg extract", "type": "biochemical", "details": "HSF2BP 0.45 μM, peptide 1.35 μM; 5 to 120 min"}, "[6]": {"target": "T2, HSF2BP", "test": "Scanning force microscopy", "type": "physicochemical", "summary_of_the_method": "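HSF2BP was diluted 10,000-fold to 12 nM in 25 mM tris-HCl pH 7.5, 250 mM NaCl, 5 mM β-mercaptoethanol. It was deposited for 30 s on freshly cleaved mica, rinsed with water, dried under filtered air, and imaged in air by SFM. Particle volume distributions were obtained by kernel density analysis.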"}, "[7]": {"target": "T3, HSF2BP helix α1 (Homo sapiens, UniProt O75031)", "T3 sequence (O75031 19-50 limits assumed)": "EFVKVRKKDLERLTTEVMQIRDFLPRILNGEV", "test": "ITC, BRME1-M versus HSF2BP helix α1 peptide", "type": "binding"}, "[8]": {"target": "T2, HSF2BP", "test": "ITC, BRME1 peptides versus full-length HSF2BP", "type": "binding", "summary_of_the_method": "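Full-length HSF2BP was His-tagged and bacterially expressed (IPTG, 20°C overnight), TEV-cleaved and SEC-purified. Synthetic BRME1 peptides: N, residues 578–601; M, 602–641; C, 649–668. In 25 mM tris pH 7.5, 250 mM NaCl, 5 mM β-mercaptoethanol at 293 and 303 K, 8–13 μM HSF2BP in the cell was titrated with 80–130 μM peptide. Injections of 10 μl every 210 s; first 2-μl injection discarded. Run in duplicate, fitted for stoichiometry, constants and thermodynamics.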"}, "[9]": {"test_system": "HR intermediates (X-arc) of pICL in Xenopus egg extract", "type": "biochemical", "details": "HSF2BP 0.45 μM, peptide 1.35 μM"}, "[10]": {"test": "SEC-MALS molecular mass / oligomeric state", "type": "physicochemical", "details": "25 mM tris-HCl pH 7.5, 250 mM NaCl, 5 mM β-mercaptoethanol, n = 2"}, "[11]": {"test_system": "DNA", "details": "ref [23]; cited from earlier work"}, "[12]": {"test_system": "HeLa cells", "type": "cell-based, human", "details": "HeLa stably producing the protein; MMC, cisplatin, talazoparib", "summary_of_the_method": "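HeLa cells in DMEM with 10% fetal calf serum were stably co-transfected (PiggyBac) with GFP-HSF2BP and/or Flag-BRME1 variants, then selected with puromycin (1.5 μg/ml) and G418 (800 μg/ml) for 8 days; mixed populations were used. Seeded 100–1000 cells/well in technical duplicates, drugs added next day: MMC 2 h, cisplatin or talazoparib overnight. Coomassie-stained colonies counted on day 10.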"}, "[13]": {"test": "SEC-SAXS of free HSF2BP", "type": "physicochemical", "summary_of_the_method": "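Free HSF2BP was loaded at 6 mg/ml onto a BIOSEC 3 column in 25 mM tris-HCl pH 7.5, 250 mM NaCl, 5 mM β-mercaptoethanol, with synchrotron scattering recorded every second during elution. Curves across the elution peak were summed. P(r) was derived so that its Fourier transform fits the SAXS curve.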"}, "[14]": {"test_system": "endogenous Xenopus BRCA2", "details": "Xenopus egg extract; ref [24]; cited from earlier work"}, "[15]": {"test_system": "interstrand crosslink repair (pICL) in Xenopus egg extract", "details": "Xenopus and human HSF2BP, ref [24]; cited from earlier work"}, "[16]": {"details": "SFM on mica, in air, HSF2BP at 12 nM"}},
  "note": "Entries after “also recorded” stand apart in the source; their conditions may differ. No end group written: not given here.",
  "data": [
    {"molecule": "EDATNVVRGLVIELSNLNRLIMGTHRDLEAFKRLNYRKTK [BRME1-M]", "values": [
      {"measurement": "effect on ring-shaped complexes, in words", "setting": "[1]", "result": "near-complete disappearance of the large ring-shape complexes"},
      {"measurement": "effect on interstrand crosslink repair, in words", "setting": "[2]", "result": "reverted the inhibitory effect of HSF2BP on the interstrand crosslink repair reaction"},
      {"measurement": "ΔG", "setting": "[3]; first of two lines", "result": -10, "unit": "kcal/mol"},
      {"measurement": "ΔH", "setting": "[3]; first of two lines", "result": -4.4, "unit": "kcal/mol"},
      {"measurement": "─TΔS", "setting": "[3]; first of two lines", "result": -5.60, "unit": "kcal/mol"},
      {"measurement": "ΔH", "setting": "[3]; second of two lines", "result": -5.8, "unit": "kcal/mol"},
      {"measurement": "─TΔS", "setting": "[3]; second of two lines", "result": -4.40, "unit": "kcal/mol"},
      {"measurement": "effect on / state of HSF2BP oligomers, in words", "setting": "[4]", "result": "the HSF2BP tetramer is dissociated into dimers; also recorded: disassembles the 24-nucleotide oligomer complexes, yielding to a mix between octamers, tetramers, and dimers; also recorded: caused disassembly of the ring-shaped complex and enrichment in double-octamers, octamers, and tetramers"},
      {"measurement": "effect on HSF2BP-induced BRCA2 degradation, in words", "setting": "[5]", "result": "completely abolished"},
      {"measurement": "effect on HSF2BP-BRCA2-HBD oligomers, in words", "setting": "[6]; SFM, HSF2BP:BRME1-M = 1:1", "result": "complete disappearance of the 24-nucleotide oligomer population"},
      {"measurement": "ΔH", "setting": "[7]; 293 K", "result": -1.2, "unit": "kcal/mol"},
      {"measurement": "─TΔS", "setting": "[7]; 293 K", "result": -9.00, "unit": "kcal/mol"},
      {"measurement": "ΔH", "setting": "[7]; 303 K", "result": -7.6, "unit": "kcal/mol"},
      {"measurement": "─TΔS", "setting": "[7]; 303 K", "result": -2.90, "unit": "kcal/mol"},
      {"measurement": "ΔG", "setting": "[8]; 293 K", "result": -10.6, "unit": "kcal/mol"},
      {"measurement": "ΔH", "setting": "[8]; 293 K", "result": -5.7, "unit": "kcal/mol"},
      {"measurement": "─TΔS", "setting": "[8]; 293 K", "result": -4.90, "unit": "kcal/mol"},
      {"measurement": "ΔG", "setting": "[8]; 303 K", "result": -10.7, "unit": "kcal/mol"},
      {"measurement": "ΔH", "setting": "[8]; 303 K", "result": -8.2, "unit": "kcal/mol"},
      {"measurement": "─TΔS", "setting": "[8]; 303 K", "result": -2.50, "unit": "kcal/mol"},
      {"measurement": "effect on HR repair intermediates, in words", "setting": "[9]", "result": "specifically suppressed the reduction in the formation of HR repair intermediates"}
    ]},
    {"molecule": "HSF2BP: human HSF2BP, full-length wild type; GFP-HSF2BP in HeLa cells (protein, left off: His6, end not stated, cleaved) MGEAGAAEEACRHMGTKEEFVKVRKKDLERLTTEVMQIRDFLPRILNGEVLESFQKLKIVEKNLERKEQELEQLKMDCEHFKARLETVQADNIREKKEKLALRQQLNEAKQQLLQQAEYCTEMGAAACTLLWGVSSSEEVVKAILGGDKALKFFSITGQTMESFVKSLDGDVQELDSDESQFVFALAGIVTNVAAIACGREFLVNSSRVLLDTILQLLGDLKPGQCTKLKVLMLMSLYNVSINLKGLKYISESPGFIPLLWWLLSDPDAEVCLHVLRLVQSVVLEPEVFSKSASEFRSSLPLQRILAMSKSRNPRLQTAAQELLEDLRTLEHNV", "values": [
      {"measurement": "apparent molar mass", "setting": "[10]", "result": "136 ± 7", "unit": "kDa"},
      {"measurement": "effect on / state of HSF2BP oligomers, in words", "setting": "[4]", "result": "at 25 nM, it is a mix of dimers and tetramers"},
      {"measurement": "affinity for DNA, in words", "setting": "[11]", "result": "no detectable affinity for DNA"},
      {"measurement": "effect on cell resistance to DNA damage, in words", "setting": "[12]", "result": "sensitized cells to DNA damage"},
      {"measurement": "particle volume, larger peak", "setting": "[6]; [16]", "result": "~190", "unit": "nm^3"},
      {"measurement": "particle volume, smaller peak", "setting": "[6]; [16]", "result": "around 95 nm^3"},
      {"measurement": "maximal distance", "setting": "[13]; P(r)", "result": 250, "unit": "Å"},
      {"measurement": "molar mass (I(0))", "setting": "[13]; protein ~50 to 60 μM, pH 7.5, 293.15 K", "result": "156 ± 21", "unit": "kDa"},
      {"measurement": "effect on BRCA2, in words", "setting": "[14]", "result": "leads to DNA crosslink-dependent proteasomal degradation of BRCA2"},
      {"measurement": "effect on crosslink repair, in words", "setting": "[15]", "result": "inhibit replication-dependent restoration of the genetic information at the crosslink"}
    ]}
  ]
}
